Experimental findings from the array DNA melting data of Ke et al. (doi:10.1101/2024.01.08.574731) are described below.

The nature of data set [1]: folding enthalpy; higher = less favourable; fluorescence melt of hairpins on a sequencing array, two-state fit. Particulars: sodium 0.088 M. In a few lines: (§1)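 Melting temperature and folding enthalpy were obtained by bootstrapped two-state fitting. Fits used Cy3 fluorescence of library hairpins with annealed Cy3 and quencher oligos on a sequenced MiSeq flow cell, imaged in 50 mM Na-HEPES pH 8.0, 25 mM NaCl in 2.5 °C steps up to 60 °C and normalised to pre-quench Cy3 and control constructs. Four replicates were combined by inverse-variance weighting, and fitted temperatures were raised by 9.35 °C to match UV melts.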

Data set [2] in a line: melting temperature; fluorescence melt of hairpins on a sequencing array, two-state fit, raised by 9.35 °C to match UV melts. As to conditions: sodium 0.088 M. A digest of the protocol: as §1

Regarding GGATAGGAAACTATCC ((((((....)))))), the folding enthalpy in data set [1] was -30.5 kcal/mol. In addition, the Tm in data set [2] turned out to be 51.4 °C.
Consider GGCAACGAAAGTTTAGCC ((((((....)))..))), for which, in data set [1], the folding enthalpy is -29.1 kcal/mol. For the same sequence, the Tm in data set [2] turned out to be 43.5 °C.
GGCCCACGAAAGTGTGCC (((.(((....))).))): the folding enthalpy in data set [1] is -49.1 kcal/mol. The Tm in data set [2] is 58.1 °C.
As to GCACCGCGAAAGCGCGGC ((..(((....)))..)), the folding enthalpy in data set [1] is -11 kcal/mol. The Tm in data set [2] is 45 °C.
In the same order, the values of GCCATGCGAAAGCCTCGC ((.(.((....)).).)) are -6.86 kcal/mol and 34 °C.
For the sequence GGTGGGCGAAAGCCAACC (((.(((....))).))), the folding enthalpy in data set [1] was -28.7 kcal/mol. Further, the Tm in data set [2] came to 64.1 °C.
On to GTCATCGAAAGATGAGAC ((((((....)))..))), for which, in data set [1], the folding enthalpy was -13.7 kcal/mol. Also, the Tm in data set [2] is 40.7 °C.
Take GCTGCGCGAAAGCAGAGC (((..((....))..))): the folding enthalpy in data set [1] was -16.1 kcal/mol. The Tm in data set [2] is 47.7 °C.
GGCTATCGAAAGATGGCC (((.(((....))).))): in data set [1], the folding enthalpy was -52.3 kcal/mol. Moreover, in data set [2], the Tm stood at 59.8 °C.
As for GGTTACCGAAAGGTCACC (((.(((....))).))), in data set [1], the folding enthalpy was -27.7 kcal/mol. The Tm in data set [2] stood at 49.1 °C.
For GGTCCTGGAAACAGAACC (((.(((....))).))), in that order: -29.7 kcal/mol and 38.9 °C.
On to GATCATTCCATGATC ((((((...)))))), for which the folding enthalpy in data set [1] was -39.4 kcal/mol. Moreover, in data set [2], the Tm worked out at 51 °C.
Consider GCCGAAGCGAAAGCTGGC (((..(((....)))))), for which, in data set [1], the folding enthalpy is -31.6 kcal/mol. The Tm in data set [2] is 57.1 °C.
For the sequence GAACAAGAAATTGTTC ((((((....)))))), the folding enthalpy in data set [1] was -26.4 kcal/mol. Further, the Tm in data set [2] turned out to be 45.1 °C.
Take GATCATAGCTATGATC ((((((....)))))): the folding enthalpy in data set [1] was -47.4 kcal/mol. The Tm in data set [2] was 50.7 °C.
With GATCATATTGATGATC ((((((....)))))), in data set [1], the folding enthalpy is -31.9 kcal/mol. Moreover, the Tm in data set [2] is 47.3 °C.
For GACCCTGGAAACAGGGTC (((((((....))))))), the folding enthalpy in data set [1] is -36.9 kcal/mol. Moreover, the Tm in data set [2] is 67.7 °C.
For GCTCCCGAAAGGGGAAGC ((((((....)))..))), in that order: -19.2 kcal/mol and 50 °C.
On to GATCGAAAATTCGATC ((((((....)))))), for which the folding enthalpy in data set [1] was -33.9 kcal/mol. Further, the Tm in data set [2] was 50 °C.
Regarding GTCTGCGAAAGCACCGAC ((((((....)))..))), the folding enthalpy in data set [1] was -12.7 kcal/mol. The Tm in data set [2] was 32.3 °C.
With GCGGAAACCGC ((((...)))), the folding enthalpy in data set [1] is -23 kcal/mol. In addition, the Tm in data set [2] came to 52.9 °C.
For GATGGGGGAAACCCCGTC ((.((((....)))).)), in that order: -24.7 kcal/mol and 52.7 °C.
For GCGCAGCGAAAGCTAAGC ((..(((....)))..)), in that order: -17.7 kcal/mol and 58.4 °C.
On to GGACTGCCGAAAGGCTCC (((..(((....)))))), for which the folding enthalpy in data set [1] is -10.2 kcal/mol. For the same sequence, the Tm in data set [2] stood at 34.7 °C.
Regarding GCTAGCGAAAGCTCCAGC ((((((....)))..))), the folding enthalpy in data set [1] is -10.8 kcal/mol. For the same sequence, in data set [2], the Tm was 33.1 °C.
Consider GGTTGGGGAAACCTAACC ((((.((....)).)))), for which the folding enthalpy in data set [1] was -32.4 kcal/mol. Also, the Tm in data set [2] was 48 °C.
In the case of GTCCCCGGAAACGGGAAC ((.((((....)))).)), the folding enthalpy in data set [1] was -15.1 kcal/mol. In addition, the Tm in data set [2] amounted to 46.4 °C.
In the case of GCTCTGCGAAAGCTTAGC (((..((....))..))), the folding enthalpy in data set [1] was -18.5 kcal/mol. In addition, the Tm in data set [2] stood at 44.2 °C.
As for GGAGTGGGAAACCACCCC ((.((((....)))).)), the folding enthalpy in data set [1] was -21.5 kcal/mol. Moreover, in data set [2], the Tm worked out at 47.1 °C.
Take GTATTACGAAAGTATAC (((.(((....)))))): the folding enthalpy in data set [1] was -18.1 kcal/mol. The Tm in data set [2] was 32.5 °C.
As for GATCTCAATGGAGATC ((((((....)))))), the folding enthalpy in data set [1] was -40.6 kcal/mol. Besides, the Tm in data set [2] was 51.5 °C.
With GTCACGGGAAACCGTGGC (.(((((....))))).), in data set [1], the folding enthalpy is -19 kcal/mol. The Tm in data set [2] came out at 62.7 °C.
In the case of CGGTCGGAAACGATCCG ((((((....))).))), the folding enthalpy in data set [1] was -43.2 kcal/mol. In addition, the Tm in data set [2] stood at 50.5 °C.
Take CATTTGAAAAAATG (((((....))))): the folding enthalpy in data set [1] was -11.1 kcal/mol. Besides, the Tm in data set [2] stood at 32.1 °C.
As to GGCTATGGAAACATAGTC (.(((((....))))).), the folding enthalpy in data set [1] is -34.7 kcal/mol. Also, the Tm in data set [2] is 46.5 °C.
Take GGCGAGAAATCGCC (((((....))))): in data set [1], the folding enthalpy was -26.4 kcal/mol. In addition, the Tm in data set [2] worked out at 65.5 °C.
As for GACACTGAAAAGTGTC ((((((....)))))), the folding enthalpy in data set [1] was -34.5 kcal/mol. Further, in data set [2], the Tm stood at 58.6 °C.
In the same order, the values of GATCGTGTCTACGATC ((((((....)))))) are -38.3 kcal/mol and 59.8 °C.
Consider GGCTAGGGAAACCTAACC ((.((((....)))).)), for which the folding enthalpy in data set [1] was -30.3 kcal/mol. The Tm in data set [2] was 35.2 °C.
With GAATACGGAAACGCATTC ((((.((....)).)))), in data set [1], the folding enthalpy is -29.8 kcal/mol. Moreover, the Tm in data set [2] is 36.8 °C.
As to GGGCATGGAAACGTGCTC (.(((.(....).))).), the folding enthalpy in data set [1] is -20.8 kcal/mol. The Tm in data set [2] came to 45 °C.
Turning to GGCGTAGGAAACTACGTC (.(((((....))))).), in data set [1], the folding enthalpy was -34.7 kcal/mol. Besides, in data set [2], the Tm worked out at 52.4 °C.
Turning to GATCCTTGTAAGGATC ((((((....)))))), the folding enthalpy in data set [1] was -42.3 kcal/mol. Further, the Tm in data set [2] amounted to 55.6 °C.
In the case of GCTTGGCGAAAGCCAGC (((.(((....)))))), in data set [1], the folding enthalpy was -14.3 kcal/mol. The Tm in data set [2] came to 59 °C.
For GGCGGGACGAAAGTCGCC (((..(((....)))))), in that order: -28.6 kcal/mol and 59.5 °C.
For GATCGTAGTAACGATC ((((((....)))))), in that order: -41.5 kcal/mol and 55.7 °C.
For GGGTTGGGAAACCAGTCC ((..(((....)))..)), the folding enthalpy in data set [1] is -16.4 kcal/mol. In addition, in data set [2], the Tm was 38 °C.
With GTGCTCGGAAACGAGTGC (..((((....))))..), in data set [1], the folding enthalpy was -24.2 kcal/mol. Further, the Tm in data set [2] was 50.4 °C.
With GATTTGAAAAAATC (((((....))))), in data set [1], the folding enthalpy is -13.9 kcal/mol. Moreover, in data set [2], the Tm turned out to be 34 °C.
In the same order, the values of GCCGTGCGAAAGCACAGC ((.((((....)))).)) are -14 kcal/mol and 61.2 °C.
Regarding CGTTCGAAAGAACG (((((....))))), the folding enthalpy in data set [1] was -30.6 kcal/mol. In addition, the Tm in data set [2] was 58.2 °C.
For GATATAGGAAACTATGTC ((.((((....)))).)), the folding enthalpy in data set [1] was -21.8 kcal/mol. Besides, the Tm in data set [2] came to 33.5 °C.
GCGTGTCCACGC ((((....)))): the folding enthalpy in data set [1] is -32.9 kcal/mol. The Tm in data set [2] stood at 61.5 °C.
GGGTCCGAAAGGAGCCCC ((((((....)))..))): in data set [1], the folding enthalpy was -11 kcal/mol. Further, in data set [2], the Tm stood at 66.4 °C.
On to GCTCGGCGAAAGCTGGGC ((.(.((....)).).)), for which the folding enthalpy in data set [1] was -26.2 kcal/mol. The Tm in data set [2] was determined as 60.9 °C.
For the sequence CGCTGTCGGAAACGAGCG (((..(((....)))))), the folding enthalpy in data set [1] is -25 kcal/mol. The Tm in data set [2] was 45.2 °C.
Consider GATCCTGCCCAGGATC ((((((....)))))), for which the folding enthalpy in data set [1] is -49.4 kcal/mol. Moreover, the Tm in data set [2] came to 57 °C.
For GATCCCGTCGGGATC ((((((...)))))), the folding enthalpy in data set [1] was -37.7 kcal/mol. Besides, the Tm in data set [2] was found to be 67.2 °C.
As for GGCCAGGGAAACCTGGTC (.(((((....))))).), the folding enthalpy in data set [1] is -33.5 kcal/mol. For the same sequence, the Tm in data set [2] was 57.6 °C.
In the same order, the values of GATCAGATCCCTGATC ((((((....)))))) are -31.8 kcal/mol and 48.3 °C.
Consider GCCGGTCGAAAGACGGGC (((.(((....))).))), for which the folding enthalpy in data set [1] is -39.9 kcal/mol. In addition, the Tm in data set [2] was determined as 63.9 °C.
In the case of CGACCGGAAACGGACTCG ((((((....)))..))), in data set [1], the folding enthalpy was -12.9 kcal/mol. Besides, in data set [2], the Tm stood at 30.7 °C.
For GCGATACCGAAAGGTCGC (((..(((....)))))), in that order: -29.3 kcal/mol and 54.3 °C.
For the sequence GATGTGGCGAAAGCCATC (((..(((....)))))), the folding enthalpy in data set [1] was -8.76 kcal/mol. The Tm in data set [2] was found to be 38.5 °C.
As to GGCGTCGAAAGACGCGCC ((((((....)))..))), the folding enthalpy in data set [1] was -6.87 kcal/mol. Further, the Tm in data set [2] came to 62.7 °C.
Regarding GATCCTGCATAGGATC ((((((....)))))), the folding enthalpy in data set [1] was -43.4 kcal/mol. In data set [2], the Tm worked out at 60.9 °C.
In the same order, the values of GTCGGGGGAAACTCCGAC (((((.(....).))))) are -44.7 kcal/mol and 57.6 °C.
As for GATCTCGTTAGAGATC ((((((....)))))), the folding enthalpy in data set [1] was -39.9 kcal/mol. The Tm in data set [2] was 65.1 °C.
For GATCAGTTACTGATC ((((((...)))))), in that order: -41.7 kcal/mol and 51.4 °C.
As to GCGATCTTTCGC ((((....)))), the folding enthalpy in data set [1] is -27.5 kcal/mol. Further, in data set [2], the Tm worked out at 51.4 °C.
On to GATCACCGGGGTGATC ((((((....)))))), for which, in data set [1], the folding enthalpy was -46.5 kcal/mol. Also, the Tm in data set [2] was found to be 62.7 °C.
In the same order, the values of GTTGAGCGAAAGCTGAAC (((.(((....))).))) are -23.9 kcal/mol and 46.2 °C.
In the same order, the values of GATCGGGGCCCCGATC ((((((....)))))) are -55 kcal/mol and 68.6 °C.
GGGATGCGAAAGCACCC (((.(((....)))))): the folding enthalpy in data set [1] was -21.4 kcal/mol. Moreover, in data set [2], the Tm was determined as 60 °C.
